Experimental data reported in PubChem BioAssay AID623950 (Broad Institute, 2012).
Activity calls are given as the source filed them.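 Rule for the calls: active = compounds lowering cell ATP signal with fitted IC50 at most twice the highest tested dose; inconclusive = flat fit with 30 to 70% signal loss, or poor fit; inactive = the rest.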

How the values were obtained:
[1] = HeLa cell cytotoxicity, dose response, cytotoxicity control for pyoverdine inhibitor project, CellTiter-Glo luminescence, dry powder samples (AID 623950); conditions: HeLa viability, CellTiter-Glo ATP luminescence; at 50 µM (top of the series)
How it was run: (§1)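 Material: HeLa cells; quantity: 2,500 HeLa cells per well; medium: phenol red-free DMEM with 10% fetal bovine serum; dosing: compound dose series in threefold dilution steps; incubation: 24 h cell growth, 48 h compound exposure; detection: CellTiter-Glo luminescence as viability measure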

[2] = system: HeLa viability, CellTiter-Glo ATP luminescence; assay: as above
How it was run: as §1

Structure (SMILES) | activity change, negative = toxicity [1] | IC50 [2]
N#Cc1cccc(C(C#N)c2ccccc2OC(F)(F)F)n1 (stereo not drawn) | -3.3% (inactive) | 
N#CC(c1ccc(Cl)cc1)c1ccc(Cl)cn1 (stereo not drawn) | -2.34% (inactive) | 
N#CC(c1ccc(C(F)(F)F)c(Cl)n1)c1ccc(Cl)cc1F (stereo not drawn) |  | 48.4 µM
CC(C#N)(c1ccc(Cl)cc1)c1ccc(C(F)(F)F)cn1 (stereo not drawn) | -9.2% (inactive) | 
N#Cc1cccc(C(C#N)c2ccc(Cl)cc2F)n1 (stereo not drawn) | 4.41% (inactive) | 
CCCCC(C#N)c1ccccc1OC(F)(F)F (stereo not drawn) | 8.75% (inactive) | 
CCCCC(C#N)c1ccc(Cl)cc1Cl (stereo not drawn) | 0.128% (inactive) | 
N#CC(c1cccc(Cl)n1)c1ccc(Cl)cc1Cl (stereo not drawn) |  | > 100 µM (inactive)
N#Cc1cccc(C(C#N)c2ccc(Cl)cc2)n1 (stereo not drawn) | -0.235% (inactive) | 
CCCCC(C#N)c1ccc(C(F)(F)F)cc1 (stereo not drawn) | 4.97% (inactive) | 
N#CC(c1cccc(C(F)(F)F)n1)c1ccccc1OC(F)(F)F (stereo not drawn) | 6.21% (inactive) | 
CC(C)CC(C#N)c1ccc(Cl)cc1 (stereo not drawn) | -0.673% (inactive) | 
N#CC(c1cccc(C(F)(F)F)n1)c1ccc(Cl)cc1F (stereo not drawn) | -5.15% (inactive) | 
N#CC(c1ccc(C(F)(F)F)cc1)c1cccc(C(F)(F)F)n1 (stereo not drawn) |  | > 100 µM (inactive)
N#CC(c1ccc(C(F)(F)F)cc1)c1cccc(Cl)n1 (stereo not drawn) | -3.15% (inactive) | 
CCCCC(C#N)c1ccc(F)cc1 (stereo not drawn) | 4.15% (inactive) | 
N#CC(c1ccc(C(F)(F)F)c(Cl)n1)c1ccccc1OC(F)(F)F (stereo not drawn) | -4.77% (inactive) | 
CCCCC(C#N)c1ccc(Cl)cc1F (stereo not drawn) | -1.43% (inactive) | 
Cc1ccc(C(C#N)c2ccc(Cl)cc2)nc1C#N (stereo not drawn) |  | > 100 µM (inactive)

Structure (SMILES) | activity change, negative = toxicity [1] | IC50 [2]
N#CC(CC1CC1)c1ccc(Cl)cc1 (stereo not drawn) | 4.91% (inactive) | 
Cc1ccc(C(C#N)c2ccc(Cl)cc2)nc1 (stereo not drawn) | 4.52% (inactive) | 
N#CC(c1ccc(Cl)cc1)c1ccc(C(F)(F)F)cn1 (stereo not drawn) | -0.58% (inactive) | 
N#CC(c1cccc(Cl)n1)c1ccccc1OC(F)(F)F (stereo not drawn) | -11% (inactive) | 
COc1cccc(C(C#N)c2ccc(F)cc2)n1 (stereo not drawn) | -7.47% (inactive) | 
N#CC(c1ccc(Cl)cc1)c1ncccc1Cl (stereo not drawn) | -0.68% (inactive) | 
Cc1ccc(C(C#N)c2ccc(F)cc2)nc1C#N (stereo not drawn) | -12.8% (inactive) | 
N#CC(c1ccc(F)cc1)c1cccc(C(F)(F)F)n1 (stereo not drawn) | 4.89% (inactive) | 
N#CC(c1ccc(C(F)(F)F)c(Cl)n1)c1ccc(Cl)cc1Cl (stereo not drawn) |  | 26.7 µM
CCCC(C#N)c1ccc(Cl)cc1 (stereo not drawn) | 2.14% (inactive) | 
N#CC(c1ccc(Cl)cc1)c1cccc(C(F)(F)F)n1 (stereo not drawn) | -8.05% (inactive) | 
N#Cc1cccc(C(C#N)c2ccc(Cl)cc2Cl)n1 (stereo not drawn) | 7.33% (inactive) | 
Cc1ccc(C(C#N)c2ccccc2OC(F)(F)F)nc1C#N (stereo not drawn) | -0.14% (inactive) | 
N#CC(c1cccc(Cl)n1)c1ccc(Cl)cc1F (stereo not drawn) | -3.91% (inactive) | 
N#CC(c1ccc(C(F)(F)F)cc1)c1ccc(C(F)(F)F)c(Cl)n1 (stereo not drawn) |  | 38.1 µM
N#CC(c1ccc(Cl)cc1Cl)c1ncccc1Cl (stereo not drawn) | -10.4% (inactive) | 
N#CC(c1ccc(F)cc1)c1ccc(C(F)(F)F)c(Cl)n1 (stereo not drawn) |  | 35.7 µM
CCCCC(C#N)c1ccc(Cl)cc1 (stereo not drawn) | 1.19% (inactive) | 
Cc1cccc(C(C#N)c2ccc(Cl)cc2)n1 (stereo not drawn) | -4.38% (inactive) | 
